In ChEMBL document CHEMBL2086315, “Flabelliferins A and B, sesterterpenoids from the South Pacific sponge Carteriospongia flabellifera” (J Nat Prod, 2012) one finds IC50 and inhibition data, which are given here for two compounds.

The source made the active and inactive calls. The rule behind the calls is not given here.

Experiment [1] has as its system KM12. The experiment in a line: Cytotoxicity against human KM12 cells after 2 days by XTT assay. It is filed as functional, cell-based. As to conditions: KM12, 48 h. The essentials: (§1)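 Test samples were supplied as DMSO solutions and applied to human colon tumour KM12 and COLO205 cells in a two-day in vitro XTT-based antiproliferative assay. Activity was expressed as IC50 (μM).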

Experiment [2] concerns COLO 205. The experiment in a line: Cytotoxicity against human COLO205 cells after 2 days by XTT assay. Particulars: COLO 205, 48 h. It is filed as functional, cell-based. Summed up:
as §1

Experiment [3] concerns KM12. As to the kind of experiment: Growth inhibition of human KM12 cells after 2 days by XTT assay. It is filed as functional, cell-based. As to conditions: KM12, 48 h. The essentials:
as §1

The subject of experiment [4] is COLO 205. As to the kind of experiment: Growth inhibition of human COLO205 cells after 2 days by XTT assay. It is filed as functional, cell-based. Particulars: COLO 205, 48 h. Summed up:
as §1
(In general: Tetrazolium dyes change colour on reduction, which living cells bring about.)

For experiment [5], the target named is Endothelial PAS domain-containing protein 1 (Homo sapiens) (UniProt Q99814). The experiment in a line: Inhibition of HIF-2alpha expressed in 786O cells assessed as inhibition of VEGF expression by luciferase reporter gene assay. It is filed as cell-based.
Chain of Endothelial PAS domain-containing protein 1 (Homo sapiens) (Q99814 whole entry, the tested form may be a part): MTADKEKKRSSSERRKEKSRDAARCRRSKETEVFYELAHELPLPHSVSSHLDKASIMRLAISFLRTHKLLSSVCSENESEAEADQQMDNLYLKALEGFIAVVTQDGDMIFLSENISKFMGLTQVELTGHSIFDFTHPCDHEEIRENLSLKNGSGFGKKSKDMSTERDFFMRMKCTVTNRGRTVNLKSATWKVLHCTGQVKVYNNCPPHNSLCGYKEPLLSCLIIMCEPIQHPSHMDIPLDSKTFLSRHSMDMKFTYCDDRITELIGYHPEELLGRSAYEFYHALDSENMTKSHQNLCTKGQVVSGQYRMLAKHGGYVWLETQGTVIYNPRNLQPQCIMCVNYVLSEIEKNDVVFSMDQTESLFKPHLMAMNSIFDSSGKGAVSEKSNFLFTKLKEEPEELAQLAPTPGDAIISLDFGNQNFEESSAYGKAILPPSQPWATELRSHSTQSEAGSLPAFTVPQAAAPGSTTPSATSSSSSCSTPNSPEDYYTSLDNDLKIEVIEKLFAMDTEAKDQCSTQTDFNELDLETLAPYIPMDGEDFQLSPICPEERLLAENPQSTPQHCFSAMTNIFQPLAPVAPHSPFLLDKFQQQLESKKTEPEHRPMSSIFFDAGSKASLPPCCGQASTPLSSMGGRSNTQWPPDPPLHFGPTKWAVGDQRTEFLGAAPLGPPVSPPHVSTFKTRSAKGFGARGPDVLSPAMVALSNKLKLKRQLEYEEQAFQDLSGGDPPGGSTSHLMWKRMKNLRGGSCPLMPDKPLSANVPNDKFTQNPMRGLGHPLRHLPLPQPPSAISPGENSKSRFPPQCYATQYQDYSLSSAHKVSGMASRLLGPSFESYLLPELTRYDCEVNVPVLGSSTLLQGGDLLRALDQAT

Consider `C=C1[C@@H](OC(C)=O)C[C@H]2[C@@](C)(CC[C@H]3C(C)(C)CCC[C@]23C)[C@@H]1C[C@H](O)[C@H](CCOC(C)=O)C(C)=O` [FLABELLIFERIN A], for which the IC50 (usually the midpoint of a concentration-inhibition curve) in experiment [1] is 15 µM; in experiment [2], 20 µM; in experiment [3], 15 µM; in experiment [4], 20 µM. Moreover, in experiment [5], the inhibition result was “inactive”.
For the compound `CC(=O)O[C@H]1C[C@H]2[C@@](C)(CC[C@H]3C(C)(C)CCC[C@]23C)[C@@H]2C[C@H](O)C(C(C)=O)=C[C@@]12C` [FLABELLIFERIN B], the IC50 was determined as 18 µM in experiment [1], 20 µM in experiment [2], 18 µM in experiment [3] and 20 µM in experiment [4]. Moreover, the inhibition result in experiment [5] is “inactive”.
